Measurements gathered from unrelated publications.

With `COc1nc(-c2cc(C)c(N[C@@H](C)c3ccc(F)cc3)nn2)ccc1-n1cnc(C)c1` the Tmax was 60 min (male CD-1 mouse, plasma; oral, 5 mg/kg, single dose).
`O=C(c1cc2cc(F)ccc2[nH]1)c1c[nH]c2c(F)cccc12` has a Tmax of roughly 15 min (female mouse, plasma; intraperitoneal, 6 mg/kg).
`CNC(=O)c1cc(OC)cc2c(N3CCc4c(cc(Cn5ccnc5)cc4-c4cn(C)nc4C(F)(F)F)C3=O)ccnc12` gave a Tmax of 48 min (male CD-1 mouse, plasma; oral, 50 mg/kg).
`CNC(=O)c1cc(Oc2ccc(NC(=O)Nc3ccc(Cl)c(C(F)(F)F)c3)c(F)c2)cc[n+]1[O-]` gave a Tmax of 324 min (mouse, plasma; oral, 10 mg/kg, single dose).
`CC(C)(C)c1ccc(O)c(CN(Cc2cc(C(C)(C)C)ccc2O)C2CCC(NC(N)=O)CC2)c1` (stereo not drawn) has a Tmax of 30 min (male C57BL/6 mouse, brain; intraperitoneal, 25 mg/kg, single dose).
`Cc1noc([C@H](Cc2c[nH]cn2)NC(=O)CN(CCCc2ccccc2)CC(=O)O)n1` has a Tmax of 10 min (male C57BL/6 mouse, plasma; intraperitoneal, 30 mg/kg).
With `CC(C)(C)c1cc(NC(=O)Nc2ccc(Oc3ccnc4[nH]c(=O)cnc34)cc2F)n(-c2ccccc2)n1` the Tmax was 4.98 min (BALB/c mouse, plasma; intravenous, 2 mg/kg).
The Tmax of `COc1nc(-c2cc(C)c(N[C@@H](C)c3cc(F)cc(F)c3)nn2)ccc1-n1cnc(C)c1` is reported as 60 min (male CD-1 mouse, plasma; oral, 5 mg/kg, single dose).
The Tmax of `C=CC(=O)N1CC2CC(n3nc(-c4ccc(C(=O)Nc5ccccn5)cc4)c4c(N)ncnc43)CC2C1` (stereo not drawn) is reported as 15 min (SCID mouse, plasma; oral, 0.2 mg/kg).
The Tmax of `CS(=O)(=O)CCNCc1ccc(-c2ccc3ncnc(Nc4ccc(OCc5cccc(F)c5)c(Cl)c4)c3c2)o1` is reported as 480 min (nude mouse, plasma; oral, 200 mg/kg, single dose).
`CN1CCC[C@H](CN2c3ccccc3Sc3ccccc32)C1.Cl` gave a Tmax of 120 min (mouse, plasma; oral, 64 mg/kg, single dose).
For `Cc1cc(Nc2ccc(S(F)(F)(F)(F)F)cc2)n2ncnc2n1`, the Tmax was 120 min (male Swiss mouse, plasma; oral, 100 mg/kg, single dose).
For `Cc1cc(C)cc(NC(=O)c2cnn(-c3ccc(C(C)C)cc3)c2C2CCNCC2)c1`, the Tmax was roughly 300 min (SCID mouse, plasma; oral, 50 mg/kg, single dose).
`Cc1c(-c2cc3ccccc3n2Cc2ccc(F)cc2)nc2cc(C(=O)N3CCC[C@@H](N)C3)ccn12` has a Tmax of 30 min (male BALB/c mouse, plasma; oral, 10 mg/kg).
The Tmax of `Cc1ccc2cncc(N3CCc4c(cc(Cn5ccnc5)cc4-c4cn(C)nc4C(F)(F)F)C3=O)c2c1` is reported as 78 min (male CD-1 mouse, plasma; oral, 50 mg/kg).
With `CN1C(=O)c2ccccc2[S@+]([O-])c2ccc(C(=O)NCCc3cccs3)cc21` the Tmax was 15 min (male C57BL/6 mouse, brain; intraperitoneal, 30 mg/kg, single dose).
The Tmax of `CC=Cc1ccc(O)c(OC)c1` is reported as 5 min (mouse, lung; intranasal, 100 mg/kg).
With `CC(C)Oc1c(NC(=O)c2ccc(NC(=O)[C@H](CC(N)=O)NC(=O)c3ccc(NC(=O)c4ccc(C#N)cc4)cc3)cc2)ccc(C(=O)Nc2ccc(C(=O)O)cc2)c1O` the Tmax was 100 min (male CD-1 mouse, plasma; subcutaneous, 5 mg/kg, single dose).
